Assay results reported in ChEMBL document CHEMBL1153849, “Synthesis and biological evaluation of benzenesulfonamide-substituted 4-(6-alkylpyridin-2-yl)-5-(quinoxalin-6-yl)imidazoles as transforming growth factor-beta type 1 receptor kinase inhibitors” (Eur J Med Chem, 2009).

Assays:
[1] = target: Mitogen-activated protein kinase 14 (Homo sapiens) (UniProt Q16539); assay: Inhibition of p38alpha MAP kinase at 10 uM; design: scale not given: the % may be the effect or the level left
Procedure, shortened: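 Radiometric coupled assay. [γ-³²P]ATP and MAPKAP kinase-2 substrate then added, 10 min at 30 °C. Mixture spotted onto P81 phosphocellulose paper, washed with 0.75% phosphoric acid, bound radioactivity counted by liquid scintillation.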

[2] = target: T1, TGF-beta receptor type-1 (Homo sapiens) (UniProt P36897); assay: Inhibition of human ALK5 activity in human HaCaT cells assessed as ARE-luciferase reporter activity; assay type: cell-based; settings: in the assay text read “p3TP-luciferase” for “ARE-luciferase”
T1 sequence (whole entry): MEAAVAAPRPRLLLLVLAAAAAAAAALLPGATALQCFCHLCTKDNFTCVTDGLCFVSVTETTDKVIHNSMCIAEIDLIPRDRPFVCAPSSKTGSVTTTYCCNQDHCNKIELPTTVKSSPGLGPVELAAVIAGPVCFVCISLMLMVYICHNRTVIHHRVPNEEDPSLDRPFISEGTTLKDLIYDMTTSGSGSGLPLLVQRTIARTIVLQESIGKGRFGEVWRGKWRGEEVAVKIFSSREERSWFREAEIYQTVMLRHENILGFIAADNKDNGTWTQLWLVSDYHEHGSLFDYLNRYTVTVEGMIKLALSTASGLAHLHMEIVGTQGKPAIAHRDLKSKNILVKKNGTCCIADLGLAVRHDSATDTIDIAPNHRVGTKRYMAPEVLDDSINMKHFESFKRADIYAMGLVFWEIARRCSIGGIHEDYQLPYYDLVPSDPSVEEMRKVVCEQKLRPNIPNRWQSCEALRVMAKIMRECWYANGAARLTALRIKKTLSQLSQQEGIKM
Procedure, shortened: (§1)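 HaCaT cells seeded at 5 × 10⁴ per well; next day (about 90% confluent) transiently co-transfected with p3TP-Luc or ARE-Luc reporter plus β-galactosidase by lipofection. Inhibitors added 24 h post-transfection, 2 h before stimulation with 5 ng/mL TGF-β for 18–24 h. Luminescence of lysates read. Mean ± SD of three independent experiments run in triplicate, relative to DMSO vehicle control.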

[3] = target: T1, TGF-beta receptor type-1 (Homo sapiens); assay: Inhibition of human ALK5 activity in human HaCaT cells assessed as p3TP-luciferase reporter activity; assay type: cell-based; procedure, shortened: as §1

Mitogen-activated protein kinase 14 (Homo sapiens), sequence (Q16539 whole entry): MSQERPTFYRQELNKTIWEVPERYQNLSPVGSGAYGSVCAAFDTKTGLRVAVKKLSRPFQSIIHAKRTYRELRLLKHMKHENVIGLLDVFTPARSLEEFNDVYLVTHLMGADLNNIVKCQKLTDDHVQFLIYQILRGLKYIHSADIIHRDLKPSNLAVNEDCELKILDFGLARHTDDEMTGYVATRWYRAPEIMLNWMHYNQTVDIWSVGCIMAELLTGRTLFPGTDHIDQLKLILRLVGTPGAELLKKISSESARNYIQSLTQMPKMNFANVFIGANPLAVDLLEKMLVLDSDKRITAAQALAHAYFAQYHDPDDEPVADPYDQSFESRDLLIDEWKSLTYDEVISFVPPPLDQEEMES

Compound | Activity [1] | Activity [2] | Activity [3]
CC(C)c1cccc(-c2[nH]c(CCc3ccc(S(N)(=O)=O)cc3)nc2-c2ccc3nccnc3c2)n1 | 105% | – | –
NC(=O)c1ccc(-c2nc(-c3ccccn3)c(-c3ccc4c(c3)OCO4)[nH]2)cc1 | 49% | – | –
Cc1cccc(-c2[nH]c(Cc3ccc(S(N)(=O)=O)cc3)nc2-c2ccc3nccnc3c2)n1 | 89% | Dose-dependent effect | Dose-dependent effect
CCc1cccc(-c2[nH]c(CCc3ccc(S(N)(=O)=O)cc3)nc2-c2ccc3nccnc3c2)n1 | 96% | – | –
CC(C)c1cccc(-c2[nH]c(Cc3ccc(S(N)(=O)=O)cc3)nc2-c2ccc3nccnc3c2)n1 | 98% | – | –

More lines, now with the values ahead:

Activity [1] | Activity [2] | Activity [3] | Compound
105% | – | – | CCCc1cccc(-c2[nH]c(Cc3ccc(S(N)(=O)=O)cc3)nc2-c2ccc3nccnc3c2)n1
92% | Dose-dependent effect | Dose-dependent effect | CCc1cccc(-c2[nH]c(Cc3ccc(S(N)(=O)=O)cc3)nc2-c2ccc3nccnc3c2)n1
91% | – | – | Cc1cccc(-c2[nH]c(CCc3ccc(S(N)(=O)=O)cc3)nc2-c2ccc3nccnc3c2)n1
97% | – | – | NS(=O)(=O)c1ccc(CCc2nc(-c3ccc4nccnc4c3)c(-c3ccccn3)[nH]2)cc1
103% | – | – | CCCc1cccc(-c2[nH]c(CCc3ccc(S(N)(=O)=O)cc3)nc2-c2ccc3nccnc3c2)n1
97% | – | – | CCCCc1cccc(-c2[nH]c(CCc3ccc(S(N)(=O)=O)cc3)nc2-c2ccc3nccnc3c2)n1
95% | – | – | NS(=O)(=O)c1ccc(Cc2nc(-c3ccc4nccnc4c3)c(-c3ccccn3)[nH]2)cc1
104% | – | – | CCCCc1cccc(-c2[nH]c(Cc3ccc(S(N)(=O)=O)cc3)nc2-c2ccc3nccnc3c2)n1
